Laboratory results taken from article PMC3949138 (Journal of veterinary pharmacology and therapeutics, 2013).
Values joined by “and” are separate entries in the source; they are usually repeats but may differ in a detail not shown here. Identical values can stand only once. Like-named read-outs stand apart in the source and are kept apart here.

Legend:
cats = assay: Tolerability monitoring in cats; type: in vivo
Procedure, shortened: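 Six cats dosed in the crossover (2 mg/kg IV in DMSO; 250 mg/m2 PO capsules) had physical examinations. CBC (14 parameters) and serum biochemistry (16 values) were taken 1 week before, 24 h after and 1 week after each dose. Daily food intake was recorded for 1 week before and after each dosage; days compared by […].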

[1] = system: acetylated histone (H3K9,14); type: in vivo, cats
dogs = details: dog, in vivo; cited from earlier work
[2] = ref Sandhu et al., 2007, cited from earlier work
[3] = ref Kelly et al., 2005, cited from earlier work
[4] = Serum pharmacokinetics of SAHA in cats after IV and PO administration; type: in vivo
Procedure, shortened: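 Six adult SPF cats (3 female, 3 male, 10–18 months) in a randomized crossover with 1-week washout: 2 mg/kg IV (20 mg/mL in DMSO) or 250 mg/m2 PO in gelatin capsules. Serum without anticoagulant at set times up to 1440 min, stored at −70 °C. d5-SAHA internal standard at 1000 ng/mL final; acetonitrile extraction; C18 UPLC, positive-ion ESI MS/MS; LOQ 2.26 ng/mL; non-compartmental parameters.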

[5] = after IV administration of the SAHA/DMSO mixture
[6] = cats n=6, 250 mg/m2 PO, mean ± SD

O=C(CCCCCCC(=O)Nc1ccccc1)NO [SAHA, Suberoylanilidehydroxamic acid]
overall tolerability (cats; 2 mg/kg IV and 250 mg/m2 PO, domestic cats): well tolerated | change in daily food intake following drug administration (cats; 1 week before and 1 week after each dosage (IV and PO)): No significant change | duration of moderate bleeding from venipuncture sites (cats; [5]): up to 5 minutes | moderate bleeding from venipuncture sites (cats affected) (cats; [5]): 2/6 | open-mouth breathing (cats affected) (cats; immediately following 2 mg/kg IV injection in DMSO): 2/6 | acetylated histone protein in blood leukocytes (acetyl H3/total H3) ([1]; 4 cats, 2 mg/kg IV and 250 mg/m2 PO): An increase in acetylated histone protein was detected | time for acetylated histone protein to return to baseline ([1]; 4 cats, after IV and PO administration): approximately 2 hours | histone acetylation in peripheral blood mononuclear cells ([1]; single cat #11-245, 60 mg/kg PO, 0, 60, 120, 1440 min): demonstrated a pharmacodynamic effect which roughly correlated with pharmacokinetics | no observed adverse effects level (NOAEL) (dogs): 60 mg/kg | oral bioavailability ([2]; dog): 1.8% | terminal elimination half-life ([2]; dogs, 2 mg/kg IV): 12 min | AUC0-τ ([2]; dogs, 20 mg/kg oral): 0.42 µM·h | Cmax ([2]; read-out: average Cmax, dogs, 20 mg/kg oral): 260 nM | half-life following IV administration ([3]; humans, IV, 2003, Kelly et al.): 21 to 58 min | bioavailability ([3]; patients with advanced cancer, estimated): 43% | Cmax ([4]; both, cat, serum, po, 250 mg/m2): ~160 nM | AUC ([4]; both, serum, iv, 2 mg/kg): 150 ± 40 ng·h/mL | AUC(0-inf) ([4]; both, serum, iv, 2 mg/kg): 150 ± 50 ng·h/mL | clearance ([4]; both, serum, iv, 2 mg/kg): 233 mL/min/kg | half-life ([4]; both, serum, iv, 2 mg/kg): 9 min | half-life ([4]; both, serum, po, 2 mg/kg): 120 ± 60 min | AUC ([4]; both, serum, po, 250 mg/m2): 0.266 µM·h and 70 ng·h/mL | AUC(0-inf) ([4]; both, serum, po, 250 mg/m2): 80 ± 20 ng·h/mL | Cmax ([4]; both, serum, po, 250 mg/m2): 160 nM | bioavailability ([4]; both, serum, po, 250 mg/m2): 8 ± 4% | Cmax ([4]; cat, serum, po, 60 mg/kg): 50.1 ng/mL | T1/2λz (elimination half-life) ([4]; cats n=6, 2 mg/kg IV in DMSO, serum, mean ± SD): 9 ± 1.8 min | Percent Extrapolated (of AUC) ([4]; cats n=6, 2 mg/kg IV, mean ± SD): 0.6 ± 0.2% | Cmaxobs (observed maximum serum concentration) [4, 6]: 41.7 ng/mL and 40 ± 10 ng/mL | Percent Extrapolated (of AUC) [4, 6]: 17 ± 7% | Tmaxobs (time to observed maximal serum concentration) [4, 6]: 36 ± 18 min
